Experiments:
[1] = Ratio of drug uptake in pons to caudate of anesthetized rhesus monkey at 15 to 20 mCi after 85 mins postinjection by microPET; type: ADME, organism-based, Macaca mulatta; settings: in vivo
Outline: (§1)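 Anesthetized adult male rhesus monkeys scanned on a microPET P4 after 15–20 mCi of the 11C radioligand; emission collected continuously for 125 min, binned, time-activity curves from manually drawn anatomical ROIs; regional uptake divided by caudate uptake (caudate as NET-poor reference) at 85 min postinjection, at baseline.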

Pancreas [2] = assay: Biodistribution in Sprague-Dawley rat pancreas at 300 uCi, iv after 30 mins; type: ADME, organism-based; settings: in vivo, 0.5 h
Liver [3] = assay: Biodistribution in Sprague-Dawley rat liver at 300 uCi, iv after 60 mins; type: ADME, organism-based; settings: in vivo, 1 h
Bone [4] = assay: Biodistribution in Sprague-Dawley rat bone at 300 uCi, iv after 5 mins; type: ADME, organism-based, Bone element; settings: in vivo
Pancreas [5] = assay: Biodistribution in Sprague-Dawley rat pancreas at 300 uCi, iv after 15 mins; type: ADME, organism-based; settings: in vivo, 0.25 h
[6] = Biodistribution in Sprague-Dawley rat testis at 300 uCi, iv after 30 mins; type: ADME, organism-based; settings: in vivo, 0.5 h
[7] = Ratio of drug uptake in midbrain to caudate of anesthetized rhesus monkey at 15 to 20 mCi after 85 mins postinjection by microPET; type: ADME, organism-based, Macaca mulatta; settings: in vivo
Outline: (§2)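 Anesthetized adult male rhesus monkeys given 15–20 mCi of the ¹¹C tracer, alone or after desipramine (0.125 or 0.25 mg/kg) 40 min beforehand. MicroPET emission collected continuously for 125 min and binned. ROIs drawn manually on anatomical landmarks to give time-activity curves. Region-to-caudate uptake ratio taken at 85 min postinjection.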

Muscle tissue [8] = assay: Biodistribution in Sprague-Dawley rat muscle at 300 uCi, iv after 60 mins; type: ADME, organism-based; settings: in vivo, 1 h
Muscle tissue [9] = assay: Biodistribution in Sprague-Dawley rat muscle at 300 uCi, iv after 15 mins; type: ADME, organism-based; settings: in vivo, 0.25 h
Pancreas [10] = assay: Biodistribution in Sprague-Dawley rat pancreas at 300 uCi, iv after 5 mins; type: ADME, organism-based; settings: in vivo
Heart [11] = assay: Biodistribution in Sprague-Dawley rat heart at 300 uCi, iv after 30 mins; type: ADME, organism-based; settings: in vivo, 0.5 h
[12] = Biodistribution in Sprague-Dawley rat testis at 300 uCi, iv after 60 mins; type: ADME, organism-based; settings: in vivo, 1 h
Kidney [13] = assay: Biodistribution in Sprague-Dawley rat kidney at 300 uCi, iv after 30 mins; type: ADME, organism-based; settings: in vivo, 0.5 h
Muscle tissue [14] = assay: Biodistribution in Sprague-Dawley rat muscle at 300 uCi, iv after 30 mins; type: ADME, organism-based; settings: in vivo, 0.5 h
Brain [15] = assay: Biodistribution in Sprague-Dawley rat brain at 300 uCi, iv after 15 mins; type: ADME, organism-based; settings: in vivo, 0.25 h
Spleen [16] = assay: Biodistribution in Sprague-Dawley rat spleen at 300 uCi, iv after 15 mins; type: ADME, organism-based; settings: in vivo, 0.25 h
[17] = Ratio of drug uptake in thalamus to caudate of awaken rhesus monkey at 15 to 20 mCi after by PET method; type: ADME, Macaca mulatta; settings: in vivo
Outline: (§3)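 Awake rhesus monkeys imaged on a high-resolution research tomograph (HRRT) for 120 min after radioligand injection; images coregistered with composite MRI to define regions; time-activity curves generated and highest ratio of regional uptake to caudate uptake taken.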

Brain [18] = assay: Biodistribution in Sprague-Dawley rat brain at 300 uCi, iv after 30 mins; type: ADME, organism-based; settings: in vivo, 0.5 h
[19] = Ratio of drug uptake in thalamus to caudate of anesthetized rhesus monkey at 15 to 20 mCi after 85 mins postinjection by microPET; type: ADME, organism-based, Macaca mulatta; settings: in vivo; outline: as §1
[20] = Ratio of drug uptake in cerebellum to caudate of anesthetized rhesus monkey at 15 to 20 mCi after 85 mins postinjection by microPET; type: ADME, organism-based, Macaca mulatta; settings: in vivo; outline: as §2
[21] = Ratio of drug uptake in cerebellum to caudate of anesthetized rhesus monkey at 15 to 20 mCi pretreated with 0.125 mg/kg desipramine by microPET; type: ADME, organism-based, Macaca mulatta; design: dose 0.125 mg/kg; settings: in vivo
Outline: (§4)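 Anesthetized adult male rhesus monkeys imaged on a microPET P4 system after injection of 15–20 mCi of the 11C-labeled radioligand. Desipramine was given 40 min before radiotracer injection. Emission data were collected continuously for 125 min and binned. ROIs were drawn manually on anatomical landmarks in the reconstructed images. The ratio of region-of-interest to caudate uptake was taken from time-activity curves at 85 min postinjection.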

Bone [22] = assay: Biodistribution in Sprague-Dawley rat bone at 300 uCi, iv after 60 mins; type: ADME, organism-based, Bone element; settings: in vivo, 1 h
Heart [23] = assay: Biodistribution in Sprague-Dawley rat heart at 300 uCi, iv after 5 mins; type: ADME, organism-based; settings: in vivo
[24] = Ratio of drug uptake in thalamus to caudate of anesthetized rhesus monkey at 15 to 20 mCi pretreated with 0.125 mg/kg desipramine by microPET; type: ADME, organism-based, Macaca mulatta; design: dose 0.125 mg/kg; settings: in vivo; outline: as §4
Spleen [25] = assay: Biodistribution in Sprague-Dawley rat spleen at 300 uCi, iv after 30 mins; type: ADME, organism-based; settings: in vivo, 0.5 h
[26] = Ratio of drug uptake in cerebellum to caudate of awaken rhesus monkey at 15 to 20 mCi after by PET method; type: ADME, tissue-based, Macaca mulatta; settings: in vivo
Outline: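 Awake rhesus monkeys imaged on a high-resolution research tomograph for 120 min after injection of the ¹¹C tracer. Images coregistered with composite MRI to define regions of interest. Highest cerebellum-to-caudate uptake ratio read from the time-activity curves.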

Kidney [27] = assay: Biodistribution in Sprague-Dawley rat kidney at 300 uCi, iv after 5 mins; type: ADME, organism-based; settings: in vivo
Bone [28] = assay: Biodistribution in Sprague-Dawley rat bone at 300 uCi, iv after 30 mins; type: ADME, organism-based, Bone element; settings: in vivo, 0.5 h
Liver [29] = assay: Biodistribution in Sprague-Dawley rat liver at 300 uCi, iv after 30 mins; type: ADME, organism-based; settings: in vivo, 0.5 h
Heart [30] = assay: Biodistribution in Sprague-Dawley rat heart at 300 uCi, iv after 60 mins; type: ADME, organism-based; settings: in vivo, 1 h
[31] = Biodistribution in Sprague-Dawley rat testis at 300 uCi, iv after 15 mins; type: ADME, organism-based; settings: in vivo, 0.25 h
Blood [32] = assay: Biodistribution in Sprague-Dawley rat blood at 300 uCi, iv after 30 mins; type: ADME, organism-based; settings: in vivo, 0.5 h
[33] = Biodistribution in Sprague-Dawley rat testis at 300 uCi, iv after 5 mins; type: ADME, organism-based; settings: in vivo
Blood [34] = assay: Biodistribution in Sprague-Dawley rat blood at 300 uCi, iv after 5 mins; type: ADME, organism-based; settings: in vivo
Kidney [35] = assay: Biodistribution in Sprague-Dawley rat kidney at 300 uCi, iv after 15 mins; type: ADME, organism-based; settings: in vivo, 0.25 h
Blood [36] = assay: Biodistribution in Sprague-Dawley rat blood at 300 uCi, iv after 60 mins; type: ADME, organism-based; settings: in vivo, 1 h
Liver [37] = assay: Biodistribution in Sprague-Dawley rat liver at 300 uCi, iv after 15 mins; type: ADME, organism-based; settings: in vivo, 0.25 h
Blood [38] = assay: Biodistribution in Sprague-Dawley rat blood at 300 uCi, iv after 15 mins; type: ADME, organism-based; settings: in vivo, 0.25 h
Lung [39] = assay: Biodistribution in Sprague-Dawley rat lung at 300 uCi, iv after 30 mins; type: ADME, organism-based; settings: in vivo, 0.5 h
[40] = Ratio of drug uptake in midbrain to caudate of anesthetized rhesus monkey at 15 to 20 mCi pretreated with 0.125 mg/kg desipramine by microPET; type: ADME, organism-based, Macaca mulatta; design: dose 0.125 mg/kg; settings: in vivo; outline: as §4
Bone [41] = assay: Biodistribution in Sprague-Dawley rat bone at 300 uCi, iv after 15 mins; type: ADME, organism-based, Bone element; settings: in vivo, 0.25 h
Lung [42] = assay: Biodistribution in Sprague-Dawley rat lung at 300 uCi, iv after 5 mins; type: ADME, organism-based; settings: in vivo
Heart [43] = assay: Biodistribution in Sprague-Dawley rat heart at 300 uCi, iv after 15 mins; type: ADME, organism-based; settings: in vivo, 0.25 h
Liver [44] = assay: Biodistribution in Sprague-Dawley rat liver at 300 uCi, iv after 5 mins; type: ADME, organism-based; settings: in vivo
Muscle tissue [45] = assay: Biodistribution in Sprague-Dawley rat muscle at 300 uCi, iv after 5 mins; type: ADME, organism-based; settings: in vivo
[46] = Ratio of drug uptake in pons to caudate of awaken rhesus monkey at 15 to 20 mCi after by PET method; type: ADME, Macaca mulatta; settings: in vivo; outline: as §3
Spleen [47] = assay: Biodistribution in Sprague-Dawley rat spleen at 300 uCi, iv after 60 mins; type: ADME, organism-based; settings: in vivo, 1 h
Lung [48] = assay: Biodistribution in Sprague-Dawley rat lung at 300 uCi, iv after 60 mins; type: ADME, organism-based; settings: in vivo, 1 h
Lung [49] = assay: Biodistribution in Sprague-Dawley rat lung at 300 uCi, iv after 15 mins; type: ADME, organism-based; settings: in vivo, 0.25 h
Spleen [50] = assay: Biodistribution in Sprague-Dawley rat spleen at 300 uCi, iv after 5 mins; type: ADME, organism-based; settings: in vivo
Brain [51] = assay: Biodistribution in Sprague-Dawley rat brain at 300 uCi, iv after 60 mins; type: ADME, organism-based; settings: in vivo, 1 h
Pancreas [52] = assay: Biodistribution in Sprague-Dawley rat pancreas at 300 uCi, iv after 60 mins; type: ADME, organism-based; settings: in vivo, 1 h
Brain [53] = assay: Biodistribution in Sprague-Dawley rat brain at 300 uCi, iv after 5 mins; type: ADME, organism-based; settings: in vivo
[54] = Ratio of drug uptake in midbrain to caudate of awaken rhesus monkey at 15 to 20 mCi after by PET method; type: ADME, Macaca mulatta; settings: in vivo; outline: as §3
Kidney [55] = assay: Biodistribution in Sprague-Dawley rat kidney at 300 uCi, iv after 60 mins; type: ADME, organism-based; settings: in vivo, 1 h
[56] = Ratio of drug uptake in pons to caudate of anesthetized rhesus monkey at 15 to 20 mCi pretreated with 0.125 mg/kg desipramine by microPET; type: ADME, organism-based, Macaca mulatta; design: dose 0.125 mg/kg; settings: in vivo; outline: as §4

[11CH3]c1ccccc1O[C@@H](c1ccccc1)[C@@H]1CNCCO1
Ratio [1]: 1.44 | Drug uptake (Pancreas [2]): 0.77 % ID/g | Drug uptake (Liver [3]): 0.29 % ID/g | Drug uptake (Bone [4]): 0.48 % ID/g | Drug uptake (Pancreas [5]): 0.83 | Drug uptake [6]: 0.19 % ID/g | Ratio [7]: 1.43 | Drug uptake (Muscle tissue [8]): 0.22 % ID/g | Drug uptake (Muscle tissue [9]): 0.22 % ID/g | Drug uptake (Pancreas [10]): 1.59 % ID/g | Drug uptake (Heart [11]): 1.07 % ID/g | Drug uptake [12]: 0.15 % ID/g | Drug uptake (Kidney [13]): 0.56 % ID/g | Drug uptake (Muscle tissue [14]): 0.22 % ID/g | Drug uptake (Brain [15]): 0.72 % ID/g | Drug uptake (Spleen [16]): 1.79 % ID/g | Ratio [17]: 1.25 | Drug uptake (Brain [18]): 0.55 % ID/g | Ratio [19]: 1.3 | Ratio [20]: 1.25 | Ratio [21]: 1.04 | Drug uptake (Bone [22]): 0.17 % ID/g | Drug uptake (Heart [23]): 3.43 % ID/g | Ratio [24]: 1.1 | Drug uptake (Spleen [25]): 1.13 % ID/g | Ratio [26]: 0.93 | Drug uptake (Kidney [27]): 2.66 % ID/g | Drug uptake (Bone [28]): 0.2 % ID/g | Drug uptake (Liver [29]): 0.46 % ID/g | Drug uptake (Heart [30]): 0.62 % ID/g | Drug uptake [31]: 0.18 % ID/g | Drug uptake (Blood [32]): 0.05 % ID/g | Drug uptake [33]: 0.18 % ID/g | Drug uptake (Blood [34]): 0.13 % ID/g | Drug uptake (Kidney [35]): 0.85 % ID/g | Drug uptake (Blood [36]): 0.04 % ID/g | Drug uptake (Liver [37]): 0.77 % ID/g | Drug uptake (Blood [38]): 0.05 % ID/g | Drug uptake (Lung [39]): 3.63 % ID/g | Ratio [40]: 1.2 | Drug uptake (Bone [41]): 0.37 % ID/g | Drug uptake (Lung [42]): 15.3 % ID/g | Drug uptake (Heart [43]): 1.49 % ID/g | Drug uptake (Liver [44]): 0.28 % ID/g | Drug uptake (Muscle tissue [45]): 0.25 % ID/g | Ratio [46]: 1.13 | Drug uptake (Spleen [47]): 0.49 % ID/g | Drug uptake (Lung [48]): 1.98 % ID/g | Drug uptake (Lung [49]): 6.92 % ID/g | Drug uptake (Spleen [50]): 3.5 % ID/g | Drug uptake (Brain [51]): 0.25 % ID/g | Drug uptake (Pancreas [52]): 0.63 % ID/g | Drug uptake (Brain [53]): 0.9 % ID/g | Ratio [54]: 1.2 | Drug uptake (Kidney [55]): 0.31 % ID/g | Ratio [56]: 1.13

Reference: ChEMBL document CHEMBL1139340, “Synthesis, radiosynthesis, and biological evaluation of carbon-11 and fluorine-18 labeled reboxetine analogues: potential positron emission tomography radioligands for in vivo imaging of the norepinephrine transporter” (J Med Chem, 2009)
